# Screens (PubChem)
# SENP7 block: SENP7 protease inhibition. inhibition, % at 5 µM. recombinant SENP7, Z-RLRGG-aminoluciferin luminescence, 40 min. 330,000 compounds, 1.5% hits. Q9BQF6;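 active = inhibition above about 50% at the single test dose, limit read from the data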;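 note: plate controls were DMSO with enzyme for no effect and no enzyme buffer wells for full effect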
# SENP6 inh: blocks the human protease SENP6 | Q9GZR1 | Recombinant SENP6 catalytic domain, aminoluciferin luminescence | inhibition, % at 10 µM | 330,000 compounds, 1.8% hits;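 active = inhibition above about 50% at the single tested dose, limit read from the data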;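 note: plate controls were DMSO wells with enzyme for no effect and DMSO wells lacking enzyme for full effect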
# SENP8 block-1: SENP8 (human) protease inhibition; 360,000 compounds, 0.64% hits; AID 602440; recombinant SENP8, Nedd8 substrate fluorescence; inhibition, % at 20 µM; Q96LD8; in the data active = inhibition mostly above about 40%, no sharp cut-off; inactive = mostly below about 27%
# Apaf-1 inh: blocks human Apaf-1 apoptosome activity | O14727 | reconstituted apoptosome caspase-3 activity, DEVD-Rh110 fluorescence | inhibition, % at 20 µM | 330,000 compounds, 0.71% hits | AID 489030; active = inhibition of at least 40% at 20 µM;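 note: plate controls were DMSO wells for no effect and DEVD-CHO caspase inhibitor wells for full effect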
#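 Material: reconstituted apoptosome with Apaf-1, cytochrome c, caspase-9, procaspase-3, dATP; medium: pH 7.5 Hepes buffer with CHAPS, BSA, DTT; also added: cytochrome c and DEVD-Rh110 substrate; timing: 30 min plus 50 min, RT; signal: Rh110 fluorescence intensity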
# UBC13 polyUb: blocks human UBC13 polyubiquitin chain formation; P61088; TR-FRET; inhibition, % at 20 µM; 330,000 compounds, 0.47% hits; in the data active = inhibition above about 45%, passing the limit was not always enough
# Target sequence (P61088 whole entry, looked up): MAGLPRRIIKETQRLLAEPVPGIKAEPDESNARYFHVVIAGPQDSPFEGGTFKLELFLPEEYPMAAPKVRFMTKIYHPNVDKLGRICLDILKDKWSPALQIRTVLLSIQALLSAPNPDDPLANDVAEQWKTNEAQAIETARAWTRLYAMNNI
# SENP8 block-2: blocks the human protease SENP8; Q96LD8; purified SENP8, Z-RLRGG-aminoluciferin cleavage, luminescence; inhibition, % at 10 µM; 330,000 compounds, 1.2% hits; AID 2540; in the data active = inhibition above about 50%
# SENP8 confirm: human SENP8 inhibition, confirmed; shares compounds with SENP7 block; 6,200 compounds, 40% hits; inhibition, % at 12.5 µM; AID 488912; Recombinant SENP8, Z-RLRGG-aminoluciferin luminescence, 60 min;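 active = mean inhibition across replicates above about 50%, limit read from the data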
# SENP6 conf: confirmation of human SENP6 protease inhibitors; recombinant SENP6, Z-RLRGG-aminoluciferin luminescence; shares compounds with SENP7 block; 6,200 compounds, 58% hits; inhibition, % at 12.5 µM
# SENP7 confirm: human SENP7 inhibition, confirmed | AID 488917 | 6,200 compounds, 69% hits | shares compounds with SENP7 block | inhibition, % at 12.5 µM | recombinant SENP7, Z-RLRGG-aminoluciferin luminescence, 40 min
# Casp3 select: inhibits human caspase-3 in SENP selectivity test; shares compounds with SENP7 block; purified caspase-3, Z-DEVD-aminoluciferin luminescence, 60 min; inhibition, % at 12.5 µM; 6,200 compounds, 60% hits;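 active = mean inhibition above about 50%, limit read from the data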;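 note: plate controls were enzyme with DMSO for no effect and wells without caspase-3 for full effect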
# Target sequence (P42574 28-227 limits assumed): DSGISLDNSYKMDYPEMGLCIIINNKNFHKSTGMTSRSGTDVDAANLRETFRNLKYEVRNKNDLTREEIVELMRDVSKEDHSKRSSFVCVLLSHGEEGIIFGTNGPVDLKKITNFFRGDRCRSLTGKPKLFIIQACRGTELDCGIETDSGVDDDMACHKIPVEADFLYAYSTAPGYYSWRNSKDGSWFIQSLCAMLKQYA
# SENP luc ctr: luminescence interference (SENP counter-screen). Pre-incubated SENP8/Z-RLRGG-aminoluciferin, luciferase luminescence interference. inhibition, % at 12.5 µM. shares compounds with SENP7 block. 6,200 compounds, 39% hits;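 active = mean inhibition above about 50% when retested at one dose, limit read from the data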;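 note: plate controls were DMSO wells with completed reaction for no effect and substrate without enzyme for full effect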
# * = called active by the depositor; i = inactive; ? = inconclusive; . = not tested or not shown. Shown are actives, neighbours in structure and some others; about 3% of the full set was active somewhere.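 Rule for the calls, unless noted: active = mean inhibition above about 50% in the one-dose retest (limit read from the data); inactive = the rest.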
SMILES,SENP7 block,SENP6 inh,SENP8 block-1,Apaf-1 inh,UBC13 polyUb,SENP8 block-2,SENP8 confirm,SENP6 conf,SENP7 confirm,Casp3 select,SENP luc ctr
Fc1ccc2c(Cl)c(-c3nnc(-c4cccs4)o3)sc2c1,69.2*,5.9,-331.5,-18.6,10.2,-9.6,1.9,7.6,25.1,13.6,2.9
COc1cccc(-c2noc(-c3cccnc3)n2)c1,79.0*,81.1*,5.8,4.5,4.6,58.4*,25.7,67.7*,90.9*,84.3*,52.2*
O=C(Nc1ccc2c(c1)CCC2)c1cc(F)cc(F)c1,77.4*,71.7*,4.1,9.9,5.6,69.7*,39.3,78.2*,95.4*,65.4*,21.9
Cc1ccsc1C(=O)OCC(=O)c1ccc(OC(F)F)cc1,96.7*,94.8*,15.3,-9.5,7.5,94.1*,69.2*,91.4*,101.8*,92.2*,29.2
CC1Cc2nc(SCC(N)=O)n(C)c(=O)c2S1 (stereo not given),-7.2,3.2,-1.7,-2.4,-2.0,2.1,.,.,.,.,.
O=C1NCCCC2c3c(cc(Br)c(O)c3Br)OC12N1CCOCC1 (stereo not given),-3.0,-1.7,15.8,-9.7,-1.5,-7.2,.,.,.,.,.
CC1=NN(c2ccccc2)C(=O)/C1=C/C=C/C=C/N(C)C,5.7,0.9,23.0,25.0,i,6.4,.,.,.,.,.
O=C(NC1CCCC1)C(c1ccccc1)n1c(-c2ccc3c(c2)CCO3)nc2ccccc21 (stereo not given),.,.,1.9,.,.,.,.,.,.,.,.
O=c1c(-c2ccccc2)nc2ccccc2n1C(c1ccccc1)c1nc2ccccc2[nH]1 (stereo not given),.,.,-261.4,.,.,.,.,.,.,.,.
Cn1c(=O)c(/C=C/c2ccc(F)cc2)nc2ccccc21,.,.,-446.3,.,.,.,.,.,.,.,.
COc1cccc2cc(C(=O)c3ccccc3)oc12,62.0*,72.9*,6.3,1.8,13.0,60.6*,-8.0,59.5*,84.3*,60.7*,64.0*
Cc1ccc(-c2csc(Nc3ccccn3)n2)cc1,88.9*,91.4*,4.0,11.8,15.4,87.2*,92.2*,92.1*,98.1*,68.7*,77.1*
CCN(C(=O)COC(=O)c1cc(-c2ccc3cc(OC)ccc3c2)nc2ccccc12)C1CCS(=O)(=O)C1 (stereo not given),92.4*,93.7*,.,-2.9,?,88.8*,49.1,74.3*,23.0,77.1*,18.5
O=C(CC1c2ccccc2C=C(c2ccsc2)N1c1ccc(-c2cccnc2)cc1)C1CC1 (stereo not given),.,.,-390.2,.,.,.,.,.,.,.,.
COc1cc(/C=N/NC(=O)c2ccoc2C)ccc1O,60.9*,68.0*,-21.7,-1.6,-4.3,59.8*,65.8*,64.0*,89.1*,89.3*,68.9*
Cc1ccc(C(=O)Nc2nc3ccc(S(C)(=O)=O)cc3s2)cc1C,6.1,2.7,-38.1,-6.5,6.7,9.2,.,.,.,.,.
COc1ccc(O)c(-c2cc(-c3ccc(F)cc3)n[nH]2)c1,43.2,56.1*,-9.8,21.9,18.9,40.0,61.5*,58.9*,77.6*,20.4,68.3*
CCOC(=O)c1ccc(Nc2ncccc2[N+](=O)[O-])cc1,82.9*,24.1,39.9,-10.6,-5.4,34.1,32.1,38.8,48.5,57.3*,6.4
CCc1nc2c(OCC3CCCCC3)cccn2c1N(C)C(=O)c1ccc(C)cc1,.,.,8.2,.,.,.,.,.,.,.,.
CCc1ccc(-c2ccc(C(=O)O)c(C)n2)cc1,28.0,42.4,22.2,0.0,6.5,34.2,.,.,.,.,.
COc1ccc(/C(N)=N/OC(=O)C2CCCCC2)cc1,68.2*,26.5,-11.2,18.4,-1.1,26.4,-16.9,10.5,60.7*,17.4,17.7
